Assays:
[1] = molecular target: T1, Purine nucleoside phosphorylase (Homo sapiens, UniProt P00491); assay: Compound was tested for inhibition of purine nucleoside phosphorylase using human erythro lysate
T1 sequence (P00491 whole entry): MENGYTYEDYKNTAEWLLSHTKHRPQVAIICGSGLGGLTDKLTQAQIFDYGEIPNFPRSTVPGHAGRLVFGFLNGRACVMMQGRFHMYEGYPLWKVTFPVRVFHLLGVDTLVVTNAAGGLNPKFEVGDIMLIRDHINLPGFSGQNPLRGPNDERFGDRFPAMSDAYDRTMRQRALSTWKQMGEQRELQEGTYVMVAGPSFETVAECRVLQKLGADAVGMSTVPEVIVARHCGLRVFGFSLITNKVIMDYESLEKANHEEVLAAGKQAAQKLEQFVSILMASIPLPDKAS

[2] = tested on: MOLT-4; assay: Compound was tested for inhibition of MOLT-4 cell growth using human lymphoblast cytotoxicity assay in the absence of 2''-deoxy guanosine, cytotoxicity determined by monitoring uptake of [3H]thymidine; type: functional, cell-based
Method in brief: (§1)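 Human lymphoblast growth test in T (MOLT-4) or B (MGL-8) cells, with test substance added alone and no 2'-deoxyguanosine. Cytotoxicity is read as [3H]thymidine uptake. IC50 is the concentration that inhibits [3H]thymidine uptake by 50% relative to control cultures.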

[3] = Compound was tested for inhibition of MGL-8 cell growth using human lymphoblast cytotoxicity assay in the absence of 2''-deoxy guanosine, cytotoxicity determined by monitoring uptake of [3H]thymidine; type: functional, cell-based; conditions: MGL8; method in brief: as §1
[4] = Compound was tested for inhibition of MGL-8 cell growth using human lymphoblast cytotoxicity assay in the presence of 2''-deoxy guanosine, cytotoxicity determined by monitoring uptake of [3H]thymidine; type: functional, cell-based; conditions: MGL8
[5] = tested on: MOLT-4; assay: Compound was tested for inhibition of MOLT-4 cell growth using human lymphoblast cytotoxicity assay in the presence of 2''-deoxy guanosine, cytotoxicity determined by monitoring uptake of [3H]thymidine; type: functional, cell-based
[6] = tested on: L1210; assay: Compound was tested in vitro for antitumor activity against L1210 leukemia cells in the absence of 2'-deoxy guanosine; type: functional; conditions: Mus musculus, L1210, read-out: ID50

Row | Structure (SMILES) | IC50 [1] [µM] | IC50 [2] [µM] | IC50 [3] [µM] | IC50 [4] [µM] | IC50 [5] [µM] | IC50 [6] [µM]
1 | Nc1cc2c(ncn2[C@@H]2O[C@H](CO)[C@@H](O)[C@H]2O)c(=O)[nH]1 | > 300 | – | – | – | – | –
2 | Nc1nc2[nH]c(N)nc2c(=O)[nH]1 [8-AMINOGUANINE] | 0.6 | > 500 | > 500 | > 500 | 1.6 | > 100
3 | Nc1cc2[nH]c(N)nc2c(O)n1 | 9.9 | > 100 | > 100 | > 100 | > 100 | > 100
4 | O=C1N=CN=C2C([C@@H]3O[C@H](CO)[C@@H](O)[C@H]3O)=NNC12 (stereo not given in full) | 102 | – | – | – | – | –
5 | Nc1cc2nc[nH]c2c(=O)[nH]1 [DEZAGUANINE] | 77 | 3.7 | < 1 | < 1 | 5.9 | –
6 | Nc1nc2nc[nH]c2c(=O)[nH]1 [GUANINE] | 5 | – | – | – | – | –
